In the library only some 1.5% were active in any assay of this set; here they are far more common.
NSD2 HMT inh: NSD2 histone methyltransferase inhibitors, primary screen, biochemical, AlphaScreen, single concentration, set 2 | NSD2 peptide methylation, 120 min | inhibition, % at 12.5 µM | AID 743445, 2014 | 0.54% of 310,000 active
NS3 helicase inh: inhibitors of HCV NS3 helicase, primary screen, biochemical, Cy5 molecular beacon fluorescence. NS3 helicase DNA unwinding. inhibition, % at 10.9 µM. 0.56% of 290,000 active;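 active = inhibition above the mean of all tested compounds plus 3 SD, set per campaign, cut at about 35% in these data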
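System: NS3 helicase fragment of HCV / Schedule: 1 h at 25 °C / Control set: DMSO alone as 0% and 110 µM thioflavine S as 100% / Reagent: Cy5/quencher beacon DNA duplex and ATP to start / Technique: Cy5 fluorescence / Replication: singlicate / Evaluation: % inhibition of end-to-start signal ratio versus controls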
CASP6 VEID inh: human caspase-6 inhibitors, primary screen, biochemical, VEID-R110 fluorescence, single point, set 2; purified caspase-6, Z-VEID-R110 cleavage fluorescence; inhibition, % at 12.5 µM; 0.53% of 350,000 active; AID 686996, 2013;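 active = mean inhibition across replicates at least about 35%, with every replicate also reaching that limit, limit read from the data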
Target sequence (P55212 24-179 limits assumed): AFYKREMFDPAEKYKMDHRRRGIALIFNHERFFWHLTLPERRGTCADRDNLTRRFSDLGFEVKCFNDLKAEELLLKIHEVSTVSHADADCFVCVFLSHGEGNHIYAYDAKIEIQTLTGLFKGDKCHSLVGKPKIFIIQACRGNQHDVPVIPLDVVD
Target sequence (P55212 194-293 limits assumed): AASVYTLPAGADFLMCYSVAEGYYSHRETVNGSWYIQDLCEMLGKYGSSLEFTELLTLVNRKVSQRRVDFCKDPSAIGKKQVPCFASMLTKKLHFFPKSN
DNMT1 block: human DNMT1 methyltransferase inhibitors, primary screen, biochemical, molecular beacon, fluorescence, HinP1I cleavage, uHTS; DNA (cytosine-5)-methyltransferase 1 (Homo sapiens), P26358; inhibition (reported as % activation of signal), % at 10 µM; 0.83% of 360,000 active; AID 588458, 2011
Numbers stand for hits; i = inactive; nt = no result given; + = active, no number. Rule as the data show it, unless noted: active = inhibition above about 50%; inactive = the rest.

SMILES	NSD2 HMT inh	NS3 helicase inh	CASP6 VEID inh	DNMT1 block
Nc1c2ccccc2nc2ccccc12	i	i	i	76
O=C(c1ccco1)c1coc2c1cc(O)c1ccccc12	i	i	47	i
CN1c2ccccc2Sc2cc(N)ccc21	i	i	54	i
COc1ccc(N(C)S(=O)(=O)c2cccc(C(=O)NCC(c3cccs3)N(C)C)c2)cc1 (stereo not drawn)	i	nt	40	i
Cc1ccccc1N1C(=O)Cc2ccccc2C1=O	i	i	54.3	i
CN1CCN(c2ccc(CNC(=O)C3Cc4c(-c5ccc6c(c5)OCO6)ccnc4O3)cc2)CC1 (stereo not drawn)	i	nt	79.6	i
COC(=O)C[C@@H]1CC[C@@H]2[C@H](COc3ccc(NC(=O)Nc4ccc(C)cc4)cc3C(=O)N2C)O1	nt	nt	i	nt
COc1ccc2nc3cc(Cl)ccc3c(Nc3cc(CN4CCCC4)c(O)c(CN4CCCC4)c3)c2n1	nt	i	i	65
Cc1noc(C)c1COc1ccccc1C(=O)N(C)CC(=O)Nc1ccc(F)c(F)c1F	i	nt	53	i
CCC(=O)Nc1cccc(C2=NOC3(C2)C[C@@H](C(N)=O)N(C(=O)COc2ccc(Cl)cc2)C3)c1 (stereo partly drawn)	nt	nt	i	i
Cc1noc(C)c1S(=O)(=O)Nc1ccc2c(c1)C(=O)N([C@@H](C)CO)C[C@@H](C)[C@H](CN(C)Cc1ccc(Cl)c(Cl)c1)OCCCC[C@@H](C)O2	nt	nt	78	nt
CCCOc1cc(N)ccc1C(=O)OCCN(CC)CC	nt	nt	i	i
CCO[C@H]1OC(C(=O)O)=C[C@@H](c2ccc(Br)cc2)[C@@H]1CCCO	nt	nt	i	nt
CN1CCN(C(=O)C[C@H]2CC[C@H](NS(=O)(=O)c3cccc(F)c3)[C@@H](CO)O2)CC1	nt	nt	i	nt
CCN(CC)CCNC(=S)Nc1ccc2nc(N3CCN(C)CC3)cc(C)c2c1	nt	i	i	i
C/C(=N\Nc1ccc(C(=O)O)cc1)c1ccc(Br)cc1	i	i	43.4	i
COc1ccc2c3c([nH]c2c1)[C@@H](CO)N(C(=O)c1ccncc1)CC31CCN(Cc2cccnc2)CC1	nt	nt	i	nt
O=C(C1CC1)N1CCCCN2[C@H](CO)[C@@H](c3ccc(C#CC4CC4)cc3)[C@@H]2C1	nt	nt	i	nt
CCCNC(=O)N(C)C[C@@H]1Oc2ncc(C#Cc3ccncc3)cc2C(=O)N([C@@H](C)CO)C[C@H]1C	nt	nt	i	nt
COc1ccc(NC(=O)N(C)C[C@H]2OCCCC[C@@H](C)Oc3ccc(NS(=O)(=O)c4cn(C)cn4)cc3C(=O)N([C@H](C)CO)C[C@@H]2C)cc1	nt	nt	59.9	nt
C[C@@H]1CN([C@H](C)CO)C(=O)c2cc(NC(=O)Nc3ccccc3)ccc2O[C@@H](C)CCCCO[C@H]1CN(C)C(=O)c1ccccc1	nt	nt	i	nt
Cc1cnc(NC(=O)c2ccc3c(c2)OCCO3)s1	i	nt	36	i
O=C(N[C@H](Cc1ccccc1)C(=O)N1CCN(C(=O)N2CCOCC2)CC1)[C@H]1O[C@@H](n2ccc(=O)[nH]c2=O)[C@H](O)[C@@H]1O	nt	nt	51	nt
Cc1ccc(-n2nc3ccc(N)cc3n2)cc1Cl	i	i	i	i
CN1CCN(C(=O)[C@@H]2[C@@H](CO)[C@@H]3Cn4c(cccc4=O)[C@@H]3N2Cc2cc(F)ccc2F)CC1	nt	nt	i	nt
SMILES	NSD2 HMT inh	NS3 helicase inh	CASP6 VEID inh	DNMT1 block
C[C@H](CO)N1C[C@H](C)[C@H](CN(C)Cc2ccccn2)Oc2ncc(C#Cc3cccc(F)c3)cc2C1=O	nt	nt	i	nt
O=C(COC(=O)c1c2c(nc3ccccc13)CCCCC2)c1ccc(Cl)s1	i	i	nt	i
CCOC(=O)c1c(-c2ccc(F)cc2)csc1NC(=O)C1CC=CCC1C(=O)O (stereo not drawn)	i	i	i	i
CC(=O)c1coc2c1cc(O)c1ccccc12	nt	i	nt	i
COc1cccc(-c2ccc([C@@H]3[C@@H](CO)N4C(=O)CN(C(=O)C5CCOCC5)C[C@@H]34)cc2)c1	nt	nt	i	nt
O=C1CCCC2=C1C(c1ccc(Br)cc1)c1c([nH]c(=S)[nH]c1=O)N2 (stereo not drawn)	i	i	nt	i
COc1ccccc1N(Cc1ccccc1)S(=O)(=O)c1cccc(C(=O)Nc2ccccn2)c1	i	i	39.4	i
CCN1CCN(C2=CC3=CC(=C(C#N)C#N)CCC3CC2)CC1 (stereo not drawn)	i	i	nt	+
Oc1ccccc1OCc1nc2ccccc2s1	nt	i	nt	i
CC(=O)N1CCc2c(sc(NC(=O)Cc3ccccc3)c2C(N)=O)C1	nt	i	67	i
CCN(CC)c1ccc2nc3ccc(N)cc3[n+](-c3ccccc3)c2c1	72	nt	i	i
O=C(CCN1CCCCC1)N[C@@H]1CC[C@H](CCNS(=O)(=O)c2ccc(Cl)cc2)O[C@@H]1CO	nt	nt	i	nt
NC1=NC[C@@H](CC2CCCCC2)N1CCc1cc(C(F)(F)F)cc(C(F)(F)F)c1	nt	nt	nt	62
Cc1cccc(-c2nc(CCNC(=O)c3ccco3)cs2)c1	i	nt	42	i
C[C@@H]1CN([C@H](C)CO)C(=O)c2cccc(NC(=O)Nc3ccc(F)cc3)c2O[C@H]1CN(C)Cc1ccc(Oc2ccccc2)cc1	nt	nt	i	nt
Cc1csc(NC(=O)CSc2sc3c(O)cc(=O)[nH]c3c2C#N)n1	i	i	79.2	i
O=C(N/N=C/c1ccco1)c1cccc(N2Cc3ccccc3C2)c1	nt	i	i	80
Oc1ccc(/C=N/Nc2ccc(Cl)nn2)c(O)c1O	nt	i	47.7	i
Cc1nnc(N2C(=O)C(O)=C(C(=O)c3ccco3)C2c2ccc(F)cc2)s1 (stereo not drawn)	nt	i	i	i
O=[N+]([O-])c1ccc(Cl)c2c1C1C=CCC1C(c1ccccn1)N2 (stereo not drawn)	nt	i	i	51
O=C1Cc2ccccc2C(=O)N1Nc1ccccc1	nt	nt	49.3	i
COc1cccc(C(=O)OCC(=O)NC23CC4CC(CC(C4)C2)C3)c1	i	nt	i	i
Cn1c(N2CCC(C(N)=O)CC2)nc2c1c(=O)n(Cc1ccc(Cl)cc1)c(=O)n2C	i	i	i	i
CC(C)CN(C(=O)COC(=O)/C=C/c1ccccc1)C1CCS(=O)(=O)C1 (stereo not drawn)	i	nt	39	i
Cc1ccc(-c2nc(CCNC(=O)c3ccco3)cs2)cc1	i	nt	i	i
SMILES	NSD2 HMT inh	NS3 helicase inh	CASP6 VEID inh	DNMT1 block
C[C@@H]1CCCCO[C@@H](CN(C)Cc2ccc3c(c2)OCO3)[C@H](C)CN([C@@H](C)CO)C(=O)c2cc(NS(=O)(=O)c3ccccc3)ccc2O1	nt	nt	i	nt
C[C@@H]1CN([C@@H](C)CO)C(=O)c2cc(NS(=O)(=O)c3ccc(Cl)cc3)ccc2O[C@@H]1CN(C)CC1CCCCC1	nt	nt	i	nt
O=c1cc(-c2ccncc2)oc2c1ccc1ccccc12	i	i	i	i
O=C1NC(=O)/C(=C\c2ccc(O)cc2O)S1	102	i	87	i
CSc1ccccc1NC(=O)CN(C)C(=O)/C=C/c1ccccc1	i	nt	36	i
CC(NC(=S)NC1CCCCC1)c1ccc(C(C)(C)C)cc1 (stereo not drawn)	i	i	42	i
